Test results from ChEMBL document CHEMBL1156818, “Rational design of indoleamine 2,3-dioxygenase inhibitors” (J Med Chem, 2010).

Assays:
[1] = target: T1, Indoleamine 2,3-dioxygenase 1 (Homo sapiens, UniProt P14902)
[2] = target: Indoleamine 2,3-dioxygenase 1 (Mus musculus, UniProt P28776); assay: Inhibition of mouse recombinant IDO expressed in mouse P815B cells assessed as blockade of tryptophan degradation by HPLC; type: cell-based
[3] = target: Tryptophan 2,3-dioxygenase (Mus musculus, UniProt P48776); assay: Inhibition of mouse recombinant TDO expressed in mouse P815B cells assessed as blockade of tryptophan degradation by HPLC; type: cell-based
[4] = Cytotoxicity against mouse P815B cells expressing mouse recombinant IDO by MTT assay; type: cell-based; settings: read-out: LD50 (the source's name)
Method in brief: (§1)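 Cells (2 × 10⁵/well) incubated 8 h at 37 °C in HBSS with 80 μM L-Trp and compound titrated 0.312–80 μM or 1.56–400 μM. Supernatant was removed; the remaining cells received culture medium (Iscove, 10% FCS, amino acids) plus MTT for 3-4 h at 37 °C.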

[5] = Cytotoxicity against mouse P815B cells expressing mouse recombinant TDO by MTT assay; type: cell-based; settings: for CC50: mouse, P815B cells expressing mouse recombinant TDO, read-out: LD50 (the source's name)
Method in brief: as §1

[6] = (§2) Cytotoxicity against HEK293 cells expressing human recombinant IDO by MTT assay; type: cell-based; settings: human, HEK293 cells expressing human recombinant IDO; read-out: LD50 (the source's name)
Method in brief: as §1

[7] = target: T1, Indoleamine 2,3-dioxygenase 1; assay: Inhibition of human recombinant IDO expressed in HEK293 cells assessed as blockade of tryptophan degradation by HPLC; type: cell-based
HEK293 = assay: as §2; type: cell-based; settings: Homo sapiens, HEK293
Method in brief: as §1

Chain of Tryptophan 2,3-dioxygenase (P48776 whole entry): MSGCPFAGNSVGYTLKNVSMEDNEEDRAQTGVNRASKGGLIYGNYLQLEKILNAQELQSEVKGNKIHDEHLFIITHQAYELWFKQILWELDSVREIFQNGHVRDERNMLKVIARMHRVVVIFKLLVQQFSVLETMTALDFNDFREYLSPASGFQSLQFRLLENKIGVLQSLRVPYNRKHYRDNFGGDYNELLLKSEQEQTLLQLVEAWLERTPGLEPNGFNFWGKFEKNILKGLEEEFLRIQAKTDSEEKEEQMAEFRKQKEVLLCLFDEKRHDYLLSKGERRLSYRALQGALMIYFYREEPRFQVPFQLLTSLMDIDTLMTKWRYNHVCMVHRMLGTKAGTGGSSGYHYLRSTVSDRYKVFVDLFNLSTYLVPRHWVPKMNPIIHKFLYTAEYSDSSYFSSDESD
Chain of Indoleamine 2,3-dioxygenase 1 (Mus musculus, UniProt P28776) (P28776 whole entry): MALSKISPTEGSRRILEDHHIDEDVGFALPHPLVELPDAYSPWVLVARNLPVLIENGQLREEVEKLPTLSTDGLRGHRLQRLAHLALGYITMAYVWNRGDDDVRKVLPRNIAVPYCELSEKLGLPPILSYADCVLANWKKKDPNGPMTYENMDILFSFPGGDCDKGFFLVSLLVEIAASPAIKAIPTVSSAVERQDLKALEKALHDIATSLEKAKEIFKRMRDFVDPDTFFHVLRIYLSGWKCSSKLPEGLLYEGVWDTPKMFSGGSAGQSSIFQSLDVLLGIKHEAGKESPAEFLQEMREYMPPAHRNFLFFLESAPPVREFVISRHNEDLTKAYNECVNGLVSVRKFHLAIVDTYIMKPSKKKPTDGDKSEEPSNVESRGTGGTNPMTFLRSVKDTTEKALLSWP
T1 sequence (P14902 whole entry): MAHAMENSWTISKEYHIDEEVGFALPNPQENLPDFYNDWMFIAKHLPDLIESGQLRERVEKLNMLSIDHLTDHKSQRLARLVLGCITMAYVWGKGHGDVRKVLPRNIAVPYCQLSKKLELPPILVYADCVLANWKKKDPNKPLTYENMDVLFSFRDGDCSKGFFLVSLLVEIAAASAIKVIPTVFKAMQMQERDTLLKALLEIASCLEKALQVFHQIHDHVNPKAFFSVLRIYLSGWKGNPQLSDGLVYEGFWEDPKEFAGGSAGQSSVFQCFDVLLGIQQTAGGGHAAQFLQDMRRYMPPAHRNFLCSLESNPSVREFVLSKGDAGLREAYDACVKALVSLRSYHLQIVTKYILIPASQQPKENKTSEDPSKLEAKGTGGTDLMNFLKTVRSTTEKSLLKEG

## O=C(c1ccccc1)c1cccc(O)c1
[1]; read-out: IC50
  IC50: 500 µM

## Nc1nc(-c2ccccc2)cs1
[1]; read-out: IC50
  IC50: 1000 µM

## c1ccc(-c2cnn[nH]2)cc1
[2]; read-out: IC50
  IC50: 5 µM
[3]
  IC50: > 400 µM
[4]
  CC50: > 80 µM
[5]
  CC50: > 400 µM
[6]
  CC50: > 400 µM

## Oc1ccc(O)c2ccccc12
[3]
  IC50: > 10 µM
[4]
  CC50: 40 µM
[5]
  CC50: 10 µM
[6]
  CC50: 40 µM

## c1cc(-c2cnn[nH]2)ccn1
[2]; p815b
  IC50: Not Active
[4]
  CC50: 200 µM
[1]; read-out: IC50
  IC50: 5 µM

## CC(C)/N=C1/C=C(C2=C/C(=N\C(C)C)c3ccccc3C2=O)C(=O)c2ccccc21
[2]; read-out: IC50
  IC50: > 50 µM
[7]
  IC50: 25 µM
[3]
  IC50: > 50 µM
[4]
  CC50: 50 µM
[5]
  CC50: 100 µM
[1]; read-out: IC50
  IC50: 0.45 µM
[6]
  CC50: 50 µM

## CCC(CC)/N=C1/C=C(C2=C/C(=N\C(CC)CC)c3ccccc3C2=O)C(=O)c2ccccc21
[2]; read-out: IC50
  IC50: > 200 µM
[7]
  IC50: 50 µM
[3]
  IC50: > 50 µM
[4]
  CC50: 200 µM
[5]
  CC50: 100 µM
[1]; read-out: IC50
  IC50: 0.52 µM
[6]
  CC50: > 400 µM

## c1cncc(-c2c[nH]nn2)c1
[1]; read-out: IC50
  IC50: 680 µM

## Nc1ccc(O)c2ncccc12
[2]; read-out: IC50
  IC50: 1 µM
[3]
  IC50: 5 µM
[4]
  CC50: 2.5 µM
[5]
  CC50: 5 µM
[1]; read-out: IC50
  IC50: 3 µM

## Oc1cccc2[nH]c3ccccc3c12
[1]; read-out: IC50
  IC50: 400 µM

## CN1c2ccccc2SC1S (centres undefined)
[1]
  IC50: Not Active

## NC1Nc2ccccc2S1 (centres undefined)
[1]
  IC50: Not Active

## OC1Cc2ccccc2N1 (centres undefined)
[1]
  IC50: Not Active

## CC(C)(C)Nc1ccc(O)c2ccccc12
[2]; p815b
  IC50: Not Active
[4]
  CC50: 20 µM
[1]; read-out: IC50
  IC50: 4 µM

## Nc1ccccc1Oc1ccccc1
[1]; read-out: IC50
  IC50: > 1000 µM

## Oc1ccc(NCc2ccccc2)c2ccccc12
[1]; read-out: IC50
  IC50: 2.5 µM

## NCCNc1ccc(O)c2ccccc12
[1]; read-out: IC50
  IC50: 44 µM

## SC1Nc2ccccc2N1
[1]
  IC50: Not Active

## OC1Nc2ccccc2S1 (centres undefined)
[1]
  IC50: Not Active

## N[C@@H](CO)C(=O)Nc1ccc(O)c2ccccc12
[1]; read-out: IC50
  IC50: 400 µM

## OCCOc1ccc(O)c2ccccc12
[1]; read-out: IC50
  IC50: 12.5 µM

## SC1Nc2cc(Cl)ccc2S1 (centres undefined)
[1]; read-out: IC50
  IC50: 50 µM

## SC1Nc2ccccc2S1 (centres undefined)
[2]; read-out: IC50
  IC50: 20 µM
[7]
  IC50: 7 µM
[3]
  IC50: > 80 µM
[4]
  CC50: > 80 µM
[5]; Mus musculus, P815B
  LD50: > 80 µM
[1]; read-out: IC50
  IC50: 50 µM
HEK293
  LD50: > 80 µM

## CNc1ccc(O)c2ccccc12
[1]; read-out: IC50
  IC50: 12.5 µM

## CN(C)c1ccc(O)c2ccccc12
[1]; read-out: IC50
  IC50: 1000 µM

## NCC(=O)Nc1ccc(O)c2ccccc12
[1]; read-out: IC50
  IC50: 105 µM

## Sc1nc(-c2ccccc2)cs1
[2]; read-out: IC50
  IC50: 20 µM
[3]
  IC50: > 80 µM
[4]
  CC50: > 80 µM
[5]
  CC50: > 80 µM
[6]
  CC50: > 80 µM

## Oc1ccc(NC2CCCCC2)c2ccccc12
[1]; read-out: IC50
  IC50: 15 µM

## OC1c2ccccc2-c2ccccc21
[1]; read-out: IC50
  IC50: > 1000 µM

## O=C1c2ccccc2-c2ccccc21
[1]; read-out: IC50
  IC50: > 200 µM

## CCNc1ccc(O)c2ncccc12
[2]; p815b
  IC50: Not Active
[4]
  CC50: 20 µM
[1]; read-out: IC50
  IC50: 40 µM

## CC(C)Nc1ccc(O)c2ncccc12
[2]; p815b
  IC50: Not Active
[4]
  CC50: > 200 µM
[1]; read-out: IC50
  IC50: 15 µM

## CC(C)CNc1ccc(O)c2ccccc12
[1]; read-out: IC50
  IC50: 25 µM

## C[C@@H](N)C(=O)Nc1ccc(O)c2ccccc12
[1]; read-out: IC50
  IC50: 90 µM

## CCC(CC)Nc1ccc(O)c2ccccc12
[1]; read-out: IC50
  IC50: 3.5 µM

## CN(C)CSC1Nc2ccccc2S1 (centres undefined)
[1]; read-out: IC50
  IC50: 50 µM

## OC1Nc2ccccc2N1
[1]
  IC50: Not Active

## COc1ccc(N)c2ccccc12
[1]; read-out: IC50
  IC50: 5.5 µM

## CSC1Nc2ccccc2S1 (centres undefined)
[1]
  IC50: Not Active

## CCCNc1ccc(O)c2ccccc12
[2]; p815b
  IC50: Not Active
[4]
  CC50: 20 µM
[1]; read-out: IC50
  IC50: 4.5 µM

## C[C@H](N)C(=O)Nc1ccc(O)c2ccccc12
[1]; read-out: IC50
  IC50: 60 µM

## Nc1ccc(Nc2ccccc2)cc1
[1]; read-out: IC50
  IC50: 400 µM

## Nc1ccc2c(c1)SC(S)N2 (centres undefined)
[1]
  IC50: Not Active

## CN(C)CSc1nc(-c2ccccc2)cs1
[1]; read-out: IC50
  IC50: > 1000 µM

## CCN(CC)CCNc1ccc(O)c2ccccc12
[1]; read-out: IC50
  IC50: 3 µM

## CC1=C/C(=N\C(C)C)c2ccccc2C1=O
[2]; read-out: IC50
  IC50: 4 µM
[7]
  IC50: > 50 µM
[3]
  IC50: 6.3 µM
[4]
  CC50: 15 µM
[5]
  CC50: 10 µM
[1]; read-out: IC50
  IC50: 0.2 µM
[6]
  CC50: 50 µM

## NCCCNc1ccc(O)c2ccccc12
[1]; read-out: IC50
  IC50: 5 µM

## Nc1ccc(O)c2ccccc12
[2]; p815b
  IC50: Not Active
[4]
  CC50: 2 µM
[1]; read-out: IC50
  IC50: 6 µM

## O=C(Nc1ccc(O)c2ccccc12)[C@@H]1CCCN1
[1]; read-out: IC50
  IC50: 200 µM

## CCNc1ccc(O)c2ccccc12
[3]
  IC50: > 50 µM
[4]
  CC50: 400 µM
[5]
  CC50: 50 µM
[6]
  CC50: 200 µM

## CC(C)Nc1ccc(O)c2ccccc12
[2]; read-out: IC50
  IC50: 30 µM
[7]
  IC50: 12.5 µM
[3]
  IC50: > 15 µM
[4]
  CC50: > 80 µM
[5]
  CC50: 15 µM
[1]; read-out: IC50
  IC50: 2.5 µM
[6]
  CC50: 100 µM

## Cn1cc(C[C@H](N)C(=O)O)c2ccccc21 [(L)-1-METHYLTRYPTOPHAN]
[3]
  IC50: > 400 µM
[4]
  CC50: > 1000 µM
[5]
  CC50: > 400 µM
[6]
  CC50: > 400 µM

## O=C(c1ccccc1)c1ccccc1 [BENZOPHENONE]
[1]; read-out: IC50
  IC50: 1000 µM

## Oc1ccc(Cl)cc1Cc1cc(Cl)ccc1O [DICHLOROPHEN]
[2]; p815b
  IC50: Not Active
[4]
  CC50: 0.2 µM

## Oc1cccc2cccnc12 [OXYQUINOLINE]
[1]; read-out: IC50
  IC50: 750 µM
